Results pooled from the literature.
Compare with care: the assays were run in different laboratories.
Method: competition with immobilised ligand
JAK2 JH1: Tyrosine-protein kinase JAK2, JH1 (JAK2, Homo sapiens, UniProt O60674)

CC1CCCN1c1nccc(-c2cnn3ncccc23)n1 (stereo not drawn) — remaining binding (JAK2 JH1; cell-free assay; 1 µM): 98%
COc1cnc(Nc2cccc(S(N)(=O)=O)c2)nc1N1CCN(c2ccccc2)C(=O)C1 — remaining binding (JAK2 JH1; binding; 1 µM): 6.1%
CN(C)c1nccc(-c2cnc3ncccn23)n1 — remaining binding (JAK2 JH1; cell-free assay; 1 µM): 80%
O=C(Nc1cccnn1)N1CCC(=Cc2cccc(Oc3ccc(C(F)(F)F)cn3)c2)CC1 — remaining binding (JAK2 JH1; cell-free assay; 1 µM): 100%
FC(F)(F)Oc1cccc(-c2cnc3ccc(-c4ccncc4)nn23)c1 — remaining binding (JAK2 JH1; cell-free assay; 5 µM): 56%
O=C(NS(=O)(=O)c1ccc(NCC2CCOCC2)c([N+](=O)[O-])c1)c1ccc(N2CCN(Cc3ccc(C(F)(F)F)cc3-c3ccc(Cl)cc3)CC2)cc1Oc1cnc2[nH]ccc2c1 — remaining binding (JAK2 JH1; cell-free assay; 1 µM): 90%
Nc1ncc2c(n1)-c1c([nH]c3ccc(C#CC4CC4)cc13)CCCC2 — remaining binding (JAK2 JH1; binding; 1 µM): 80%
Cc1cnc(Nc2ccc(C(=O)N3CCC(N4CCCC4)CC3)cc2)nc1-c1cc2ccccc2s1 — remaining binding (JAK2 JH1; binding; 1 µM): 0%
CCc1ccccc1C(=O)Nc1n[nH]c2c(C)c(F)c(C3C(C#N)=C(C)N(C)C(C)=C3C#N)cc12 — remaining binding (JAK2 JH1; cell-free assay; 1 µM): 100%
O=C(Nc1c[nH]nc1C(=O)NC1CCNCC1)c1cc(F)cc(F)c1 — remaining binding (JAK2 JH1; binding; 1 µM): 100%
C[C@H](c1cccc(C#N)c1)n1cc(Cl)cc(C(N)=O)c1=N — remaining binding (JAK2 JH1; cell-free assay; 1 µM): 100%
Cc1cnn2ncc(-c3ccnc(N(C)C)n3)c2c1 — remaining binding (JAK2 JH1; cell-free assay; 1 µM): 93%
CN(C)C(=O)Cn1cc(-c2nc([C@@](C)(c3ccc(-c4cnc(N)nc4)cc3)C3CC3)no2)cn1 — remaining binding (JAK2 JH1; cell-free assay; 1 µM): 73%
C[C@@H]1CN(c2ccc3ncc(-c4ccc5[nH]nc(C6CC6)c5c4)n3n2)C[C@H](C)O1 — remaining binding (Tyrosine-protein kinase JAK2 (JAK2, Homo sapiens, UniProt O60674); binding; 50 nM): 100%
O=C(NCCCN1CCOCC1)c1ccc(Nc2nccc(-c3cc4ccccc4s3)n2)cc1 — remaining binding (JAK2 JH1; binding; 1 µM): 0.4%
CNC(=O)[C@@H]1CC[C@@H](n2c(-c3ccc4cnccc4c3)nc3ccc(C(=O)NCc4cccc(C(N)=O)c4)cc32)C1 — remaining binding (JAK2 JH1; binding; 1 µM): 100%
CNC(=O)Nc1ccc2c(c1)[C@@]1(CC2)OC(=O)N(CC(=O)N(Cc2ccc(F)cc2)[C@@H](C)C(F)(F)F)C1=O — remaining binding (JAK2 JH1; cell-free assay; 1 µM): 100%
O=C(c1ccc(Nc2ncc(Cl)c(-c3ccc(Cl)s3)n2)cc1)N1CCC(N2CCCC2)CC1 — remaining binding (JAK2 JH1; binding; 1 µM): 1.3%
